# From PubChem BioAssay
# CXCR6 inh: inhibitors of human CXCR6 receptor | inhibition, % at 20 µM | hit rate 0.36% among 360,000 | O00574 | CHO-K1 PathHunter CXCR6 beta-arrestin, luminescence; in the data active means inhibition above about 34%, passing the limit was not always enough;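 further: antagonist mode with CXCL16 agonist at 10 nM final; 0% = 10 nM CXCL16 with DMSO and 100% = unstimulated wells without agonist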
# APJ antagonist: blocks the human apelin receptor APJ; hit rate 0.32% among 330,000; P35414; AID 2521; CHO-K1 APJ beta-arrestin complementation, luminescence; inhibition, % at 20 µM;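 active means inhibition above about 40% at 20 µM, limit read from the data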;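 further: cells challenged with 10 nM apelin-13 agonist together with compound; plate controls were apelin-13 plus DMSO wells for no effect and DMSO wells lacking apelin-13 for full effect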
# APJ ag: APJ receptor agonism; P35414; CHO-K1 APJ PathHunter beta-arrestin, luminescence; 0% DMSO wells, 100% apelin; activation, % at 20 µM; hit rate 0.11% among 330,000; AID 2520;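 active means activation more than six SD over the plate average, tested at 20 µM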;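 further: 0% = DMSO alone and 100% = apelin-13 at 10 nM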
#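 Assay system: CHO-K1 cells stably expressing ProLink-tagged human APJ and arrestin–beta-gal acceptor. Compound dosing: 20 µM single point, 1% DMSO. Times: 16-18 h seeding, 90 min dark compound exposure, 60 min detection. Detection: beta-gal luminescence. Evaluation: APJ–arrestin association signal. Controls: negative DMSO alone, positive Apelin-13 at 10 nM.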
# HTR2A ag: activates the mouse 5-HT2A serotonin receptor; CHO-K1 mHTR2A beta-arrestin complementation, luminescence; percent of 30 µM serotonin response; activation, % at 7.6 µM; hit rate 0.66% among 360,000; AID 624169; P35363;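 active means activation above a run cutoff, the mean activation of all tested compounds plus 3 SD, cut at about 14% in these data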;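 further: 0% = plate median of compound wells and 100% = 30 µM serotonin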
# EBI2 antag: antagonists of human EBI2 receptor. P32249. EBI2 beta-arrestin recruitment, luminescence, 7a,25-OHC stimulated. inhibition, % at 5 µM. hit rate 0.81% among 360,000; in the data active means inhibition above about 38%;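 further: enzyme fragment complementation signal reports receptor beta-arrestin coupling in cells; 0% = agonist plus DMSO wells and 100% = wells without agonist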
# Target sequence (P32249 whole entry, looked up, the tested form may be a part): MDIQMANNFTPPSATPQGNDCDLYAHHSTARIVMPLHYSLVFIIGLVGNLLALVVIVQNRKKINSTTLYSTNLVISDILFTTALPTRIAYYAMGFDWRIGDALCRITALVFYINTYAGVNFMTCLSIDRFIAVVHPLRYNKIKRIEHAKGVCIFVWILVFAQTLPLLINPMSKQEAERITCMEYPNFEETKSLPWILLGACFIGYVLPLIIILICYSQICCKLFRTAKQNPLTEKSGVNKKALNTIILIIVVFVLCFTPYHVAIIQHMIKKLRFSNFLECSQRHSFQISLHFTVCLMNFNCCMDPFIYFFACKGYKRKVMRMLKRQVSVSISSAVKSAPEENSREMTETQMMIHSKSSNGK
# CCR6 antagonist: blocks CCL20-driven beta-arrestin recruitment at human CCR6; P51684; CHO-K1 CCR6 PathHunter beta-arrestin, luminescence, CCL20-stimulated; inhibition, % at 20 µM; hit rate 0.49% among 340,000; AID 493098;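 active means compounds whose inhibition of the agonist-driven luminescence signal at 20 µM reaches about 50%, limit read from the data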;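 further: cells stimulated with CCL20 at 14 nM final; plate controls were DMSO with CCL20 for no effect and DMSO without agonist for full effect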
# APJ antag conf: APJ receptor antagonism confirmation. APJ beta-arrestin recruitment, luminescence, antagonist mode. shares compounds with APJ antagonist. inhibition, % at 20 µM. hit rate 66% among 950; in the data active means inhibition above about 50%
# Active calls of the source: *; x = no result given. A selection: hits, their analogues and other compounds. The true share with any hit is near 2.1%.
SMILES,CXCR6 inh,APJ antagonist,APJ ag,HTR2A ag,EBI2 antag,CCR6 antagonist,APJ antag conf
O=C1Nc2ccc(F)cc2C12Nc1ccccc1-c1nnc(SCc3ccccc3Cl)nc1O2 (stereo not drawn),22,53*,-4,-7,19,40,75*
CCOc1cccc(/C=C/c2ccc3cccc(O)c3n2)c1OC,24,43*,-9,-18,13,31,72*
COC(=O)c1ccc(N2NC(=O)/C(=C/c3cc(OC)c(O)c(OC)c3)C2=O)cc1,39,45*,-8,-4,-9,49,33
Cc1cc([N+](=O)[O-])ccc1NC(=S)NC(=O)C(c1ccccc1)c1ccccc1,35,42*,-11,-1,19,53*,52*
O=C(N/N=C/c1cc(Br)cc([N+](=O)[O-])c1O)c1ccc(NC(=O)c2ccc(F)cc2)cc1,28,49*,-9,6,18,69*,86*
CSCC[C@H](NC(=O)c1ccc(OCC2CCCO2)cc1)c1nc2ccccc2[nH]1 (stereo partly drawn),4,18,-5,10,-7,-3,x
Cc1c(C(=O)N2CCCC2)c(S(=O)(=O)N2CCN(c3ccccc3F)CC2)c(C)n1C,0,14,-3,9,-3,14,x
Cc1ccc(N=Nc2c(=O)[nH]n3c(=O)cc(C)[nH]c23)cc1,17,43*,-7,0,0,27,62*
O=C(Cn1nnc2ccccc21)OCC(=O)c1ccc(Cl)c(Cl)c1,25,91*,-9,-1,13,73*,111*
O=C(CCCN1C(=O)NC2(CCCC2)C1=O)Nc1ccc(Cl)c(S(=O)(=O)N2CCOCC2)c1,4,13,-5,-7,-11,-1,x
COCC(=O)N1CCC(Oc2cccc(C(=O)NCc3ccccn3)c2)CC1,-4,43*,-3,3,-6,0,-5
COc1ccc(Nc2ccc([N+](=O)[O-])c3nonc23)c(OC)c1,44*,44*,-7,0,17,60*,78*
COc1cccc(/C=C2\CC(C)Cc3c2nc2ccccc2c3C(=O)O)c1OC (stereo not drawn),-3,49*,-1,5,-4,10,-18
O=C(CN1c2ccccc2Sc2ccccc21)NNC(=S)Nc1ccc(Cl)cc1,14,51*,-13,-2,5,28,70*
COc1ccc(CNC(=O)CN(C(=O)CCC(=O)Nc2ccccn2)c2cccc(C)c2)cc1,-9,-24,-1,2,8,-2,x
COc1ccc(CNCC(=O)Nc2cc(OC)cc(OC)c2)cc1,-6,-12,2,-6,-10,9,x
O=C(NCCO)c1ccc(-c2ccc3nncn3c2)cc1,-7,x,x,4,3,x,x
CN1C(=O)/C(=C\c2cc(N=Nc3ccccc3)ccc2O)SC1=S,52*,68*,-13,-3,7,55*,109*
Cc1cc(Br)c(Cl)cc1NC(=O)CN1C(=O)C2C3CC(c4ccccc4)C(C3)C2C1=O (stereo not drawn),-12,55*,-2,1,3,-10,-20
CCOC(=O)c1c(C2COc3ccccc3O2)csc1NC(=O)c1ccco1 (stereo not drawn),8,43*,-9,-2,23,10,77*
CCn1c2ccccc2c2nc3ccccc3nc21,6,8,-5,4,19,7,x
O=C(COC(=O)c1cccnc1Cl)c1ccc(Cl)cc1Cl,15,58*,-13,-2,-5,21,60*
Cc1ccc(CNC(=O)C2CCCN(c3ncnc4c3nc3n4CCCCC3)C2)cc1 (stereo not drawn),0,-12,-1,3,-6,2,x
Cc1ccc(N=C2NC(=O)/C(=C\c3cccs3)S2)cc1C,10,-4,-2,1,-5,18,x
Cc1ccc(C)c(NCC(=O)c2ccc(Cl)cc2)c1,22,73*,-14,2,28,60*,88*
CCOC(=O)C1=C(C)N=c2s/c(=C/c3cccc([N+](=O)[O-])c3O)c(=O)n2C1c1ccccc1 (stereo not drawn),33,50*,-9,1,5,71*,99*
N#C/C(=C\c1ccc(O)c(O)c1)C(=O)c1ccc(O)c(O)c1,27,43*,-7,-6,3,54*,57*
CN(Cc1cccc(F)c1)C(=O)c1ccc(S(=O)(=O)N2CCOCC2)cc1,-2,25,2,0,-5,-8,x
